# Experimental data: ChEMBL document CHEMBL5705905, “Pharmacological targeting of kinases MST1 and MST2 augments tissue repair and regeneration” (Sci Transl Med, 2016)
# Activity calls are given as the source filed them. The calls are words filed in the database; no cut-off is given here.
# How the values were obtained:
# [1] = target: Casein kinase I isoform gamma-3 (Homo sapiens) (UniProt Q9Y6M4); experiment: Inhibition of CSNK1G3 (unknown origin) assessed as remaining activity at 1 uM by Kinome scan method relative to control
# Casein kinase I isoform gamma-3 (Homo sapiens), sequence (Q9Y6M4 whole entry, looked up, canonical isoform): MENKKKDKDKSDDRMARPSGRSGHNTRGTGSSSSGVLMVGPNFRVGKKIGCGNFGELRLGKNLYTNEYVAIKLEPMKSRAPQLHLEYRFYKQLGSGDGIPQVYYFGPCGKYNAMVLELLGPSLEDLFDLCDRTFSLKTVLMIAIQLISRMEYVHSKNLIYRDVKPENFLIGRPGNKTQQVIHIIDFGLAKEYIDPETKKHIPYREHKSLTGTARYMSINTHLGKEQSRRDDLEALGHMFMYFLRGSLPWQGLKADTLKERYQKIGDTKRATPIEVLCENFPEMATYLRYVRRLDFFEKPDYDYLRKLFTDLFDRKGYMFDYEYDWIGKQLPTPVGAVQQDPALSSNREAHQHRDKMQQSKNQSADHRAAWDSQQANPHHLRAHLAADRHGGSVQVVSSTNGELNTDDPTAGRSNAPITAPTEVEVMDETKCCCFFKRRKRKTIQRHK
# Method in brief: (§1)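 Active-site-dependent competition-binding profiling (KINOMEscan) at 1 μM against a 468-kinase panel; compound supplied from a 10 mM DMSO stock. Read-out is ctrl% = (test signal − positive control signal)/(negative control signal − positive control signal) × 100. DMSO is the negative control (100%) and a control compound the positive control (0%). Lower ctrl% means tighter binding.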
# [2] = system: Epidermal growth factor receptor (Homo sapiens), P00533 [UNDEFINED MUTATION]; experiment: Inhibition of EGFR E746-A750del mutant (unknown origin) assessed as remaining activity at 1 uM by Kinome scan method relative to control
# [3] = target: Mitogen-activated protein kinase kinase kinase kinase 5 (Homo sapiens) (UniProt Q9Y4K4); experiment: Inhibition of MAP4K5 (unknown origin) assessed as remaining activity at 1 uM by Kinome scan method relative to control
# [4] = target: Cyclin-dependent kinase 15 (Homo sapiens) (UniProt Q96Q40); experiment: Inhibition of PFTAIRE2 (unknown origin) assessed as remaining activity at 1 uM by Kinome scan method relative to control
# [5] = MRT (0 to infinity) in male Sprague-Dawley rat at 5 mg/kg, iv measured for 24 hrs by LC-MS/MS analysis; assay type: ADME, organism-based; conditions: in vivo
# [6] = target: Serine/threonine-protein kinase 3 (Homo sapiens) (UniProt Q13188); conditions: dose 100.0 µM
# [7] = target: Serine/threonine-protein kinase NLK (Homo sapiens) (UniProt Q9UBE8); experiment: Inhibition of NLK (unknown origin) assessed as remaining activity at 1 uM by Kinome scan method relative to control
# Serine/threonine-protein kinase NLK (Homo sapiens), sequence (Q9UBE8 whole entry, the tested form may be a part): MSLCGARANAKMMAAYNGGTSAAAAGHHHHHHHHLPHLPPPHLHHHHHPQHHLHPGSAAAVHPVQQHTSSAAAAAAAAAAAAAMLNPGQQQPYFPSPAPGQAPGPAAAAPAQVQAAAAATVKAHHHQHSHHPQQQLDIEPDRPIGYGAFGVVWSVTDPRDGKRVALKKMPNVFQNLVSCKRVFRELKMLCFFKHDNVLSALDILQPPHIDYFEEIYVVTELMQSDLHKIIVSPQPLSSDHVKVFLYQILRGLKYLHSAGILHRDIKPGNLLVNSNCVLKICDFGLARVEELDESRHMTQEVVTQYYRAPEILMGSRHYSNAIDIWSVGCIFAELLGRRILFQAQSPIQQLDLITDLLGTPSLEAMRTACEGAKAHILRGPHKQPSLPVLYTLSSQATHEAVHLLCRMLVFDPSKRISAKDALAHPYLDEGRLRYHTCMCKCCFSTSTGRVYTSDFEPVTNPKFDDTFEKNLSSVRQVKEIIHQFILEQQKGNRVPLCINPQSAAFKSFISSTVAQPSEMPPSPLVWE
# [8] = target: Tyrosine-protein kinase JAK2 (Homo sapiens) (UniProt O60674); experiment: Inhibition of JAK2 JH1 domain (unknown origin) assessed as remaining activity at 1 uM by Kinome scan method relative to control
# [9] = target: Receptor tyrosine-protein kinase erbB-2 (Homo sapiens) (UniProt P04626); experiment: Inhibition of ERBB2 (unknown origin) assessed as remaining activity at 1 uM by Kinome scan method relative to control
# [10] = target: ALK tyrosine kinase receptor (Homo sapiens) (UniProt Q9UM73); experiment: Inhibition of ALK (unknown origin) assessed as remaining activity at 1 uM by Kinome scan method relative to control
# Method in brief: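 Active-site-dependent competition-binding (KINOMEscan) panel of 468 kinases, test compound at 1 μM (from a 10 mM DMSO stock). Read-out is ctrl% = (test signal − positive control signal)/(negative control signal − positive control signal) × 100. DMSO is the negative control (100%) and a control compound is the positive control (0%). Lower ctrl% means tighter binding.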
# [11] = system: Epidermal growth factor receptor (Homo sapiens), P00533 [L858R,T790M]; experiment: Inhibition of EGFR L858R/T790M mutant (unknown origin) assessed as remaining activity at 1 uM by Kinome scan method relative to control
# [12] = system: Proto-oncogene tyrosine-protein kinase receptor Ret (Homo sapiens), P07949 [V804L]; experiment: Inhibition of RET V804L (unknown origin) assessed as remaining activity at 1 uM by Kinome scan method relative to control
# [13] = target: Focal adhesion kinase 1 (Homo sapiens) (UniProt Q05397); experiment: Inhibition of FAK (unknown origin) assessed as remaining activity at 1 uM by Kinome scan method relative to control
# Focal adhesion kinase 1 (Homo sapiens), sequence (Q05397 2-1052 limits assumed): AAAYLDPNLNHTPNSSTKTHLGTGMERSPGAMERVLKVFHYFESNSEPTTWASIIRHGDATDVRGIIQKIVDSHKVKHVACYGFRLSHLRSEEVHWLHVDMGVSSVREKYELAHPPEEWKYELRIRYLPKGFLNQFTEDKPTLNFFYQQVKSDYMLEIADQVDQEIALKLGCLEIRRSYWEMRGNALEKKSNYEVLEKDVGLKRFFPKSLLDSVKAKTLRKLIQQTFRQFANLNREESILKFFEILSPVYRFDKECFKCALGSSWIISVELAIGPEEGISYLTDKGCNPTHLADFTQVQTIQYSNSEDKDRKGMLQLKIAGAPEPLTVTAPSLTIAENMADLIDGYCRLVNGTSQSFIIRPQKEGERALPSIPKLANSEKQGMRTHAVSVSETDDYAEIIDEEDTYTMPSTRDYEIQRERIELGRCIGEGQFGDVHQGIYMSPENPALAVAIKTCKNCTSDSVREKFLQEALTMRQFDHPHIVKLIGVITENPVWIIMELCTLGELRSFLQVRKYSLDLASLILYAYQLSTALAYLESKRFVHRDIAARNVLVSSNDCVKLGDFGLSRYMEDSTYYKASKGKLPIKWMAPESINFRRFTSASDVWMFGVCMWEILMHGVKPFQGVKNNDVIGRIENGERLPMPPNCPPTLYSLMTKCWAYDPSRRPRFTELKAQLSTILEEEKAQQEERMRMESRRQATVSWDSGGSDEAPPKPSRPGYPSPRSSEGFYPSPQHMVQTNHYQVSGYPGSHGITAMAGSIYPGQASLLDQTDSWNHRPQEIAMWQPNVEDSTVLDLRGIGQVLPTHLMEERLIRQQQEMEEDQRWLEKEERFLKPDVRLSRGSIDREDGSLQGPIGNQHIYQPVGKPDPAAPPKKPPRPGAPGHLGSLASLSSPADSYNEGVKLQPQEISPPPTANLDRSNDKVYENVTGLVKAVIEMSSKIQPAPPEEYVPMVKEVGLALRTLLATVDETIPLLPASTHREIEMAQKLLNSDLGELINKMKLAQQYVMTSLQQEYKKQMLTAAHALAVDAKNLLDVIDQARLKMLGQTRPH
# [14] = target: Cyclin-dependent kinase 4/cyclin D1 (Homo sapiens) (UniProt P11802+P24385); experiment: Inhibition of CDK4/cyclinD1 (unknown origin) assessed as remaining activity at 1 uM by Kinome scan method relative to control; assay type: protein-complex assay; method in brief: as §1
# Mus musculus [15] = experiment: Protection against duct ligation-induced mouse assessed as low dead cells at 1 mg/kg, ip administration daily for 10 days by TUNEL staining; assay type: functional, organism-based; conditions: Liver, time 10.0 day
# [16] = target: Serine/threonine-protein kinase PknB (Mycobacterium tuberculosis) (UniProt P9WI81); experiment: Inhibition of Mycobacterium tuberculosis PknB assessed as remaining activity at 1 uM by Kinome scan method relative to control
# Method in brief: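 KINOMEscan active-site competition binding assay at 1 μM against 468 kinases. Ctrl% = (test − positive control)/(negative control DMSO − positive control) × 100; lower values mean tighter binding.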
# [17] = target: Dual specificity protein kinase CLK4 (Homo sapiens) (UniProt Q9HAZ1); experiment: Inhibition of CLK4 (unknown origin) assessed as remaining activity at 1 uM by Kinome scan method relative to control; method in brief: as §1
# Dual specificity protein kinase CLK4 (Homo sapiens), sequence (Q9HAZ1 whole entry, looked up): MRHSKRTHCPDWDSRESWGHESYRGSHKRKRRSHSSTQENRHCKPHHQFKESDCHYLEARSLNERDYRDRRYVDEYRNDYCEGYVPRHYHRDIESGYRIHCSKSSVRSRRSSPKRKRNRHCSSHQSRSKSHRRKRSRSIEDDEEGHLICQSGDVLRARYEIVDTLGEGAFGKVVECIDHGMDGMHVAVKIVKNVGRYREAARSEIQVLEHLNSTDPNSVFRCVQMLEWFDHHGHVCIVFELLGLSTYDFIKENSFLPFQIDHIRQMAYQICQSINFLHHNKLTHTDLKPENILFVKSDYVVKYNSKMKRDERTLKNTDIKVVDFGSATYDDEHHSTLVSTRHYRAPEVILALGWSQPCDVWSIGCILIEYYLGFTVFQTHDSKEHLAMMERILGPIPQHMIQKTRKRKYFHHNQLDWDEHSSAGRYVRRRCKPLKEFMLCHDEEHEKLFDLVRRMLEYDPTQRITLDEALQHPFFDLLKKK
# [18] = target: Serine/threonine-protein kinase 17A (Homo sapiens) (UniProt Q9UEE5); experiment: Inhibition of DRAK1 (unknown origin) assessed as remaining activity at 1 uM by Kinome scan method relative to control
# Serine/threonine-protein kinase 17A (Homo sapiens), sequence (Q9UEE5 whole entry, the tested form may be a part): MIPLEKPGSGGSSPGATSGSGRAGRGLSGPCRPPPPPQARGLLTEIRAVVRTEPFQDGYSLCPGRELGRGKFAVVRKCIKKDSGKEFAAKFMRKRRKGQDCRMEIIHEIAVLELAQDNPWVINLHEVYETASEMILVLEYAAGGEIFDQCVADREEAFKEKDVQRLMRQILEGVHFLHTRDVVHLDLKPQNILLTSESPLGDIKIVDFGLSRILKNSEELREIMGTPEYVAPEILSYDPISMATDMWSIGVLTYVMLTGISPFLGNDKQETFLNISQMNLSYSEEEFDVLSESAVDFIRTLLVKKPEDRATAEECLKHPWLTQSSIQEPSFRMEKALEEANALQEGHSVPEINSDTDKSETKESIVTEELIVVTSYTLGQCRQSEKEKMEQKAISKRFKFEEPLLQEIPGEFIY
# [19] = target: Tyrosine-protein kinase JAK1 (Homo sapiens, UniProt P23458); experiment: Inhibition of JAK1 JH2 domain (unknown origin) assessed as remaining activity at 1 uM by Kinome scan method relative to control
# Tyrosine-protein kinase JAK1, sequence (P23458 whole entry, the tested form may be a part, canonical isoform): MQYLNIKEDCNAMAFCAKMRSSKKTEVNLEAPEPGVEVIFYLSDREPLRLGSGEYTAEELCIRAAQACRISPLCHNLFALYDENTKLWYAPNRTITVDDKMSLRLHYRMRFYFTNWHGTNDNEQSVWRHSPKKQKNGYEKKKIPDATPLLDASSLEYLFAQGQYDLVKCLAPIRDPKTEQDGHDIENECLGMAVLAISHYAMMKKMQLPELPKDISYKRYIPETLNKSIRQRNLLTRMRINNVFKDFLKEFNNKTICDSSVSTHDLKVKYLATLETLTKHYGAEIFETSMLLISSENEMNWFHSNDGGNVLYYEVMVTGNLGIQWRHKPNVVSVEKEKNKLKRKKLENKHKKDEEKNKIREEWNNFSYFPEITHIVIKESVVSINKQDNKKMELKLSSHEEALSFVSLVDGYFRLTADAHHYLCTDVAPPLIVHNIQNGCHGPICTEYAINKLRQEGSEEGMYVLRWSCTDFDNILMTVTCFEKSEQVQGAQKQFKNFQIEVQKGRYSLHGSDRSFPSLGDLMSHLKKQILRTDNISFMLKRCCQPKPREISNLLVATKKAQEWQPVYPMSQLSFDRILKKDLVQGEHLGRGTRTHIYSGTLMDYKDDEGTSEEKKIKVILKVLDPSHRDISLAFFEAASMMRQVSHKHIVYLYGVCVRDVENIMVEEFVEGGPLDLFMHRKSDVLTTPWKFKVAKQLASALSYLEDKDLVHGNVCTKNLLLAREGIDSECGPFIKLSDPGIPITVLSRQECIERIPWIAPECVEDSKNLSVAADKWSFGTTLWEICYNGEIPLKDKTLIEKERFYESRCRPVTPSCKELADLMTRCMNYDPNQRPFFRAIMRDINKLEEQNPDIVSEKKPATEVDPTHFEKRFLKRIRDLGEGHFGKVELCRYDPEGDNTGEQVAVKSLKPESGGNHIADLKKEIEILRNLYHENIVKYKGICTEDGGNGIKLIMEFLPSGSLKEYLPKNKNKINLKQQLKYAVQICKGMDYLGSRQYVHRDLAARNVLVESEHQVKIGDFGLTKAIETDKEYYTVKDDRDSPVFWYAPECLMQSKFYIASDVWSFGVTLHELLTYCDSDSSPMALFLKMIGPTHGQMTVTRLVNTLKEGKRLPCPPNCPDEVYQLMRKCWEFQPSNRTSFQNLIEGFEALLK
# [20] = target: Casein kinase I isoform alpha (Homo sapiens) (UniProt P48729); experiment: Inhibition of CSNK1A1 (unknown origin) assessed as remaining activity at 1 uM by Kinome scan method relative to control; method in brief: as §1
# Casein kinase I isoform alpha (Homo sapiens), sequence (P48729 2-337 limits assumed): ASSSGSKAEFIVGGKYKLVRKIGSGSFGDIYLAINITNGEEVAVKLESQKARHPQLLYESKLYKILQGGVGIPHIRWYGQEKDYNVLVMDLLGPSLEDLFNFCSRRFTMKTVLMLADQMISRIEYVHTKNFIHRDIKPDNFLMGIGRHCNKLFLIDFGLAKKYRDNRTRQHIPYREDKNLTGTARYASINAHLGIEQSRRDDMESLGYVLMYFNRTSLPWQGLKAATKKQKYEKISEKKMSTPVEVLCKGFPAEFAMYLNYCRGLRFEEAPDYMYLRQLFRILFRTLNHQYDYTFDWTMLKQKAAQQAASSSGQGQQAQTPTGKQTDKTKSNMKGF
# [21] = target: Mitogen-activated protein kinase kinase kinase 2 (Homo sapiens, UniProt Q9Y2U5); experiment: Inhibition of MAP3K2 (unknown origin) in presence of ATP by enzymatic assay
# [22] = system: Receptor-type tyrosine-protein kinase FLT3 (Homo sapiens), P36888 [D835V]; experiment: Inhibition of FLT3 D835V mutant (unknown origin) assessed as remaining activity at 1 uM by Kinome scan method relative to control
# [23] = target: SRSF protein kinase 3 (Homo sapiens) (UniProt Q9UPE1); experiment: Inhibition of SRPK3 (unknown origin) assessed as remaining activity at 1 uM by Kinome scan method relative to control
# SRSF protein kinase 3 (Homo sapiens), sequence (Q9UPE1 whole entry): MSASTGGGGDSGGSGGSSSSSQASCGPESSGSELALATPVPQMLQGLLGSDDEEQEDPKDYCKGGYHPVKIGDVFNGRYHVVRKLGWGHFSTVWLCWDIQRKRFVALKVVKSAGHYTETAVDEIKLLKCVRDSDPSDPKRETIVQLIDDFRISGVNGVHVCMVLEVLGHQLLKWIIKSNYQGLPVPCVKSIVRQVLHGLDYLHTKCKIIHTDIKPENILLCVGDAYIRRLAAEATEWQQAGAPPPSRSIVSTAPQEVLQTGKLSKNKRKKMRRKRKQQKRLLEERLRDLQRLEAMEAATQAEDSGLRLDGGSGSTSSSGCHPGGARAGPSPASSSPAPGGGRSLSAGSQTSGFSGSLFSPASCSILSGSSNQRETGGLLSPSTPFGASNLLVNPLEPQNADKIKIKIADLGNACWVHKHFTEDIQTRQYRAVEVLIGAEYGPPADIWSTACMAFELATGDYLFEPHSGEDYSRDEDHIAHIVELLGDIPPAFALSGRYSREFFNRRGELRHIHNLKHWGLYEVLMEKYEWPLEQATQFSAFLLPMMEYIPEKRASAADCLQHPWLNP
# [24] = target: Serine/threonine-protein kinase PRP4 homolog (Homo sapiens) (UniProt Q13523); experiment: Inhibition of PRP4 (unknown origin) assessed as remaining activity at 1 uM by Kinome scan method relative to control
# [25] = target: MAP/microtubule affinity-regulating kinase 3 (Homo sapiens) (UniProt P27448); experiment: Inhibition of MARK3 (unknown origin) assessed as remaining activity at 1 uM by Kinome scan method relative to control
# Mus musculus [26] = experiment: Protection against Mst1fl/fl Mst2fl/fl-Alb-Cre double knockout mouse assessed as Ki67-positive cells at 1 mg/kg, ip administrated twice a day for 2 days measured after 36 hrs by immunohistochemical staining; assay type: functional, organism-based; conditions: Liver, time 2.0 day
# [27] = target: Cyclin-dependent kinase 19 (Homo sapiens) (UniProt Q9BWU1); experiment: Inhibition of CDK11 (unknown origin) assessed as remaining activity at 1 uM by Kinome scan method relative to control
# Method in brief: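 KINOMEscan active-site-dependent competition-binding panel of 468 kinases, compound at 1 μM from a DMSO stock. Result reported as ctrl% = (test signal − positive control signal)/(negative control signal − positive control signal) × 100. The negative control is DMSO (100%) and the positive control is a control compound (0%). Lower ctrl% means tighter binding.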
structure (smiles),measurement,setting,value
CN1C(=O)c2sccc2N(C)c2nc(Nc3ccc(S(N)(=O)=O)cc3)ncc21,Activity,[1],72%
same,Activity,[2],82%
same,Activity,[3],100%
same,Activity,[4],99%
same,MRT inf,[5],1.36 h
same,Tm,[6],62 °C
same,Activity,[7],85%
same,Activity,[8],15%
same,Activity,[9],100%
same,Activity,[10],94%
same,Activity,[11],77%
same,Activity,[12],78%
same,Activity,[13],96%
same,Activity,[14],93%
same,Activity,Mus musculus [15],Active
same,Activity,[16],89%
same,Activity,[17],100%
same,Activity,[18],100%
same,Activity,[19],4.3%
same,Activity,[20],88%
same,IC50,[21],79.6 nM
same,Activity,[22],18%
same,Activity,[23],100%
same,Activity,[24],97%
same,Activity,[25],98%
same,Activity,Mus musculus [26],inactive
same,Activity,[27],95%
